# Data taken from ChEMBL document CHEMBL4842335, “Discovery of penipanoid C-inspired 2-(3,4,5-trimethoxybenzoyl)quinazolin-4(3H)-one derivatives as potential anticancer agents by inhibiting cell proliferation and inducing apoptosis in hepatocellular carcinoma cells” (Eur J Med Chem, 2021).
# The source made the active and inactive calls. The calls are words filed in the database; no cut-off is given here.
# What was measured:
# [1] = system: HepG2; assay: Antitumor activity against human HepG2 cells xenografted in BALB/c mouse assessed as tumor growth inhibition at 4 mg/kg, ip relative to control; type: functional; conditions: read-out: TGI
# How it was run: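 Female BALB/c nude mice (14–17 g) given HepG2 s.c. (1×10⁶/mouse); at 100–200 mm³ tumours, randomised to 3 groups of 5. Daily i.p. dosing at 4 or 8 mg/kg for 20 days; vehicle 15% N-methylpyrrolidone/25% Solutol HS-15/60% saline. Caliper volume twice weekly, TV = width² × length/2; inhibition from volume change versus vehicle group.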
# [2] = system: HepG2; assay: Induction of apoptosis in human HepG2 cells assessed as dead cells at 3.2 uM incubated for 48 hrs by Annexin V and dead cell assay kit (reference value: 0.55%); type: functional
# How it was run: (§1)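 HepG2 cells were grown in DMEM and exposed to 0, 0.8, 1.6 or 3.2 µM test agent or DMSO vehicle for 48 h. Apoptosis was then read on a Muse cell analyzer using an Annexin V & Dead Cell kit, which separates live, early apoptotic, late apoptotic and dead populations. The figure legend gives n = 3 with SEM.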
# [3] = system: HepG2; assay: Cytotoxicity against human HepG2 cells assessed as inhibition of proliferation incubated for 72 hrs by MTT assay; type: functional, cell-based; conditions: HepG2, 72 h
# How it was run: (§2)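 Cells plated at 3×10³/well, grown overnight in DMEM + 10% FBS, then exposed to compounds (DMSO stocks; 0.1% DMSO negative control) for 72 h at 37 °C. MTT (5 mg/mL in PBS, added at 10%) for 4 h, formazan dissolved in DMSO, A570 read. Inhibition = (Ac−As)/(Ac−Ab)×100; IC50 by calculator; ≥3 independent repeats.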
# [4] = system: HepG2; assay: Induction of cell cycle arrest in human HepG2 cells assessed as accumulation at G1 phase at 0.8 uM incubated for 48 hrs by flow cytometry (reference value: 46.88%); type: functional
# [5] = target: T1, Serine/threonine-protein kinase AKT (Homo sapiens) (UniProt P31751+Q9Y243+P31749); assay: Inhibition of Akt phosphorylation in human Bel-7402 cells incubated for 48 hrs by Western blot analysis; type: cell-based
# How it was run: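 Bel-7402 exposed for 48 h to 0, 1.6 or 3.2 µM; cell extracts on 12.5% SDS-PAGE, transferred to PVDF, probed overnight at 4 °C with AKT, p-AKT, ERK1/2, p-ERK1/2 antibodies (1:1000), HRP secondary 1 h, chemiluminescent detection. Band levels normalised to control = 1; SD, n = 3.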
# [6] = system: HepG2; assay: Induction of apoptosis in human HepG2 cells assessed as live cells at 3.2 uM incubated for 48 hrs by Annexin V and dead cell assay kit (reference value: 93.90%); type: functional; how it was run: as §1
# [7] = Toxicity in BALB/c mouse xenografted with human HepG2 cells at 4 to 8 mg/kg, ip relative to control; type: organism-based; conditions: in vivo, dose 4-8 mg/kg
# How it was run: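 Female BALB/c nude mice (14–17 g) carrying s.c. HepG2 xenografts (100–200 mm³), 5 per group. Dosed i.p. daily for 20 days at 4 or 8 mg/kg in 15% N-methylpyrrolidone/25% Solutol HS-15/60% saline, with vehicle controls. Body weight tracked over the treatment.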
# [8] = system: U-251; assay: Cytotoxicity against human U251 cells assessed as inhibition of proliferation incubated for 72 hrs by MTT assay; type: functional, cell-based; conditions: U-251, 72 h; how it was run: as §2
# [9] = system: Bel-7402; assay: Induction of cell cycle arrest in human Bel-7402 cells assessed as accumulation at S phase at 1.6 uM incubated for 48 hrs by flow cytometry (reference value: 28.48%); type: functional
# [10] = system: Bel-7402; assay: Induction of cell cycle arrest in human Bel-7402 cells assessed as accumulation at G2/M phase at 0.8 uM incubated for 48 hrs by flow cytometry (reference value: 25.20%); type: functional
# [11] = system: Bel-7402; assay: Induction of cell cycle arrest in human Bel-7402 cells assessed as accumulation at G2/M phase at 1.6 uM incubated for 48 hrs by flow cytometry (reference value: 25.20%); type: functional
# [12] = system: HepG2; assay: Induction of apoptosis in human HepG2 cells assessed as dead cells at 1.6 uM incubated for 48 hrs by Annexin V and dead cell assay kit (reference value: 0.55%); type: functional; how it was run: as §1
# [13] = system: A549; assay: Cytotoxicity against human A549 cells assessed as inhibition of proliferation incubated for 72 hrs by MTT assay; type: functional, cell-based; conditions: A549, 72 h; how it was run: as §2
# [14] = target: T1, Serine/threonine-protein kinase AKT (Homo sapiens); assay: Inhibition of Akt phosphorylation in human HepG2 cells incubated for 48 hrs by Western blot analysis; type: cell-based; conditions: dose 1.6-3.2 µM
# How it was run: (§3)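 HepG2 treated 48 h with 0, 1.6 or 3.2 µM; lysates run on 12.5% SDS-PAGE, PVDF transfer, primary antibodies (AKT, p-AKT, ERK1/2, p-ERK1/2; 1:1000) overnight at 4 °C, HRP secondaries 1 h, chemiluminescence. Phosphorylation quantified relative to untreated control set to 1; SD, n = 3.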
# [15] = system: HepG2; assay: Induction of cell cycle arrest in human HepG2 cells assessed as accumulation at S phase at 1.6 uM incubated for 48 hrs by flow cytometry (reference value: 28.23%); type: functional
# How it was run: (§4)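 HepG2 treated 48 h with 0, 0.8 or 1.6 µM (DMSO control); phase distribution by flow cytometry using a cell cycle and apoptosis kit; mean with SD, n = 3.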
# [16] = system: Bel-7402; assay: Induction of cell cycle arrest in human Bel-7402 cells assessed as accumulation at G1 phase at 0.8 uM incubated for 48 hrs by flow cytometry (reference value: 46.32%); type: functional
# [17] = system: HepG2; assay: Inhibition of colony formation in human HepG2 cells at 1.6 to 3.2 uM measured after 10 days by crystal violet staining based assay relative to control; type: functional, cell-based; conditions: dose 1.6-3.2 µM, time 10.0 day
# How it was run: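 1000 cells/well seeded, attached overnight in DMEM + 10% FBS, then grown 10 days at 37 °C, 5% CO₂ with 0, 0.2, 0.4, 0.8, 1.6 or 3.2 µM. Fixed in 4% paraformaldehyde 15 min, stained 0.1% crystal violet 30 min, colonies counted; formation rate relative to solvent control.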
# [18] = system: HepG2; assay: Induction of cell cycle arrest in human HepG2 cells assessed as accumulation at G2/M phase at 0.8 uM incubated for 48 hrs by flow cytometry (reference value: 24.89%); type: functional; how it was run: as §4
# [19] = target: T2, Mitogen-activated protein kinase; ERK1/ERK2 (Homo sapiens) (UniProt P27361+P28482); assay: Upregulation of ERK1/2 phosphorylation in human Bel-7402 cells incubated for 48 hrs by Western blot analysis
# [20] = system: Bel-7402; assay: Cytotoxicity against human Bel-7402 cells assessed as inhibition of proliferation incubated for 72 hrs by MTT assay; type: functional, cell-based; conditions: Bel-7402, 72 h; how it was run: as §2
# [21] = Selectivity index, ratio of IC50 for human LO2 cells to IC50 for human HepG2 cells; type: toxicity; conditions: LO2 cells versus HepG2 cells, read-out: Selectivity Index
# [22] = target: T2, Mitogen-activated protein kinase; ERK1/ERK2 (Homo sapiens); assay: Inhibition of ERK1/2 phosphorylation in human HepG2 cells incubated for 48 hrs by Western blot analysis; type: cell-based; how it was run: as §3
# [23] = system: HepG2; assay: Induction of apoptosis in human HepG2 cells assessed as increase in cleaved PARP level at 1.6 to 3.2 uM after 48 hrs by Western blot analysis; conditions: dose 1.6-3.2 µM
# T2 sequence (P27361 whole entry, looked up): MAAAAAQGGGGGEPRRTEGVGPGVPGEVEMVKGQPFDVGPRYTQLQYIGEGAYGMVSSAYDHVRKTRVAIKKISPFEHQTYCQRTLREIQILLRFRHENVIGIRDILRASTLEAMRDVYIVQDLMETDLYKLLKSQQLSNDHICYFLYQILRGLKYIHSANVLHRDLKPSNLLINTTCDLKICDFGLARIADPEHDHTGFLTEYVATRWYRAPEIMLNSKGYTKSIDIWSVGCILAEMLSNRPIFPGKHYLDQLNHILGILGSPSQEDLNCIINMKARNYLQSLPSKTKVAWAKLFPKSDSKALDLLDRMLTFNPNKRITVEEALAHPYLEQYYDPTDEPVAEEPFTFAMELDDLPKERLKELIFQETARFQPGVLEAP
# T2 sequence (P28482 whole entry, looked up): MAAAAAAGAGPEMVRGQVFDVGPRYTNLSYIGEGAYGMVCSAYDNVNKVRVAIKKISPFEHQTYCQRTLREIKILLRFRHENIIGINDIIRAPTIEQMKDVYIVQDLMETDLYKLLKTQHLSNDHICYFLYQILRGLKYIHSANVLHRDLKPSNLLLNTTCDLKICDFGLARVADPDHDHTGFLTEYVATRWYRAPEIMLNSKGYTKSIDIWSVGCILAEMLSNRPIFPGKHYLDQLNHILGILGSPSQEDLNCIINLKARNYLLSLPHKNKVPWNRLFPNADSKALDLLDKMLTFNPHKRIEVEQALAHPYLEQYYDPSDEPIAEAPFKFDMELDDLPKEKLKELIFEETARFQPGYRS
# T1 sequence (P31749 whole entry, looked up): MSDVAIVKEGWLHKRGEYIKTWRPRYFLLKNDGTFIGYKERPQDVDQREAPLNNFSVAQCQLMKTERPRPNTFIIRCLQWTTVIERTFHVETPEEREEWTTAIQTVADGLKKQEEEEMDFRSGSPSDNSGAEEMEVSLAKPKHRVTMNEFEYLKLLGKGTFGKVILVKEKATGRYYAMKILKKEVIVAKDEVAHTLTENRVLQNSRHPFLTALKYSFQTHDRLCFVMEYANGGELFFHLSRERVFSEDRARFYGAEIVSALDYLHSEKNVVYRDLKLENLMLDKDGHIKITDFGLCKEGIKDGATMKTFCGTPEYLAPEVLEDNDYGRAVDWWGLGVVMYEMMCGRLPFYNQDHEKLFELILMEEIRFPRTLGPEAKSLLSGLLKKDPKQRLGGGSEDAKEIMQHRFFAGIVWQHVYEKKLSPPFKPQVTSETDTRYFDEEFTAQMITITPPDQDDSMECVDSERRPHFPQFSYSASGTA
# T1 sequence (P31751 whole entry, looked up): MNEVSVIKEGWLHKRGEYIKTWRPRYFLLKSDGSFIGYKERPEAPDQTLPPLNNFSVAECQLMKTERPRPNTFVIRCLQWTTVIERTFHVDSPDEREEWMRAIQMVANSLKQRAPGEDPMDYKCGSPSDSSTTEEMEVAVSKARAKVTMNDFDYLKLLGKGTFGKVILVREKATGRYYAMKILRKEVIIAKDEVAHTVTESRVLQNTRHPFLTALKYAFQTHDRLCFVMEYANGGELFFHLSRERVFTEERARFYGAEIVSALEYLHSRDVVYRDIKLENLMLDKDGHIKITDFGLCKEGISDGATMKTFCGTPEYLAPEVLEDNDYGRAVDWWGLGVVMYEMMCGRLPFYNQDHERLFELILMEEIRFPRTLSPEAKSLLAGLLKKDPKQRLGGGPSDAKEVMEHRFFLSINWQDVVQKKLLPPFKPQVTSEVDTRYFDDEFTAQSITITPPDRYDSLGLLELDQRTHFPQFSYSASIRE
# T1 sequence (Q9Y243 whole entry, looked up): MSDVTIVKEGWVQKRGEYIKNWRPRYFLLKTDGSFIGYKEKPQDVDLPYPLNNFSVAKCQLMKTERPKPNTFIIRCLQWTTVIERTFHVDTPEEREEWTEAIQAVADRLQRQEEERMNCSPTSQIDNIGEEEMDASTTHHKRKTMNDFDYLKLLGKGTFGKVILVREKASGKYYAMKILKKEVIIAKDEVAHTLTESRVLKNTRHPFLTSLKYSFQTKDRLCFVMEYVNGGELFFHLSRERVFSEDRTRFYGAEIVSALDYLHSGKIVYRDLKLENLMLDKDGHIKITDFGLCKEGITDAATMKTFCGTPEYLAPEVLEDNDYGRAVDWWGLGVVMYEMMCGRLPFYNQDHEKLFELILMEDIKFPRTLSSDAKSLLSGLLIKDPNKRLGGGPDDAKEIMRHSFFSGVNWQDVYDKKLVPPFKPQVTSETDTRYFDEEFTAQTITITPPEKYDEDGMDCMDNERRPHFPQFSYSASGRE
structure (smiles),measurement,setting,value
COc1cc(C(=O)c2nc3ccccc3c(=O)[nH]2)cc(OC)c1OC,inhibition in vivo at 4 mg/kg,[1],19.1%
same,Activity,[2],0.55%
same,IC50,[3],1220 nM
same,Activity,[4],37.84%
same,inhibition,[5],Dose-Dependent Effect
same,Activity,[6],53.2%
same,Activity,[7],Non-Toxic
same,IC50,[8],5480 nM
same,Activity,[9],34.5%
same,Activity,[10],27.69%
same,Activity,[11],32.43%
same,Activity,[12],0.95%
same,IC50,[13],3880 nM
same,inhibition,[14],Dose-Dependent Effect
same,Activity,[15],35.65%
same,Activity,[16],39.2%
same,inhibition,[17],Active
same,Activity,[18],28.73%
same,Activity,[19],Dose-Dependent Effect
same,IC50,[20],1710 nM
same,selectivity ratio,[21],4.9
same,inhibition,[22],Dose-Dependent Effect
same,Activity,[23],Active
